In ChEMBL document CHEMBL4706761, “Design and Implementation of Synthetic RNA Binders for the Inhibition of miR-21 Biogenesis” (ACS Med Chem Lett, 2021):

Experiments:
microRNA 21 [1] = assay: Binding affinity to 5'-FAM/3'-DAB-labeled UGUCGGGUAGCUUAUCAGACUGAUGUUGACUGUUGAAUCUCAUGGCAACACCAGUCGAUGGGCUGUCUGACA pre-miRNA-21 (unknown origin) assessed as dissociation constant incubated for overnight in presence of Saccharomyces cerevisiae tRNA by fluorescence based assay; type: nucleic-acid assay
microRNA 21 [2] = assay: Inhibition of 5'-FAM/3'-DAB-labeled UGUCGGGUAGCUUAUCAGACUGAUGUUGACUGUUGAAUCUCAUGGCAACACCAGUCGAUGGGCUGUCUGACA pre-miRNA-21 (unknown origin) biogenesis incubated for 30 mins in presence of human recombinant dicer by FRET based assay; type: nucleic-acid assay
Summary of the method: (§1)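 FRET cleavage assay on a 72-mer pre-miR-21 carrying 5′-fluorescein and 3′-dabcyl. Substrate is processed by recombinant Dicer, E. coli RNase III or MCF7 cell lysate across a range of ligand concentrations. Cleavage raises fluorescence. IC50 from duplicates over three independent experiments.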

microRNA 21 [3] = assay: Binding affinity to 5'-FAM/3'-DAB-labeled UGUCGGGUAGCUUAUCAGACUGAUGUUGACUGUUGAAUCUCAUGGCAACACCAGUCGAUGGGCUGUCUGACA pre-miRNA-21 (unknown origin) assessed as dissociation constant incubated for overnight by fluorescence based assay; type: nucleic-acid assay
microRNA 21 [4] = assay: Binding affinity to 5'-FAM/3'-DAB-labeled UGUCGGGUAGCUUAUCAGACUGAUGUUGACUGUUGAAUCUCAUGGCAACACCAGUCGAUGGGCUGUCUGACA pre-miRNA-21 (unknown origin) assessed as dissociation constant incubated for overnight in presence of double stranded 15-mer 5'-CGTTTTTATTTTTGC-3' DNA by fluorescence based assay; type: nucleic-acid assay
microRNA 21 [5] = assay: (§2) Selectivity index, ratio of Kd for 5'-FAM/3'-DAB-labeled UGUCGGGUAGCUUAUCAGACUGAUGUUGACUGUUGAAUCUCAUGGCAACACCAGUCGAUGGGCUGUCUGACA pre-miRNA-21 (unknown origin) in presence of tRNA to Kd for 5'-FAM/3'-DAB-labeled UGUCGGGUAGCUUAUCAGACUGAUGUUGACUGUUGAAUCUCAUGGCAACACCAGUCGAUGGGCUGUCUGACA pre-miRNA-21 (unknown origin); type: nucleic-acid assay
microRNA 21 [6] = assay: as §2, with “double stranded 15-mer 5'-CGTTTTTATTTTTGC-3' DNA” for “tRNA”; type: nucleic-acid assay
microRNA 21 [7] = assay: Binding affinity to 5'-FAM/3'-DAB-labeled UGUCGGGUAGCUUAUCAGACUGAUGUUGACUGUUGAAUCUCAUGGCAACACCAGUCGAUGGGCUGUCUGACA pre-miRNA-21 (unknown origin) assessed as pre-miRNA-21-compound complex formation by measuring Gibbs free energy; type: nucleic-acid assay
Summary of the method: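 ΔG°T obtained from the fluorescence binding assay on 5′-FAM-pre-miR-21, run at several temperatures (278–308 K). Enthalpic (ΔH°) and entropic (−TΔS°) contributions are derived from these values.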

microRNA 21 [8] = assay: Inhibition of 5'-FAM/3'-DAB-labeled UGUCGGGUAGCUUAUCAGACUGAUGUUGACUGUUGAAUCUCAUGGCAACACCAGUCGAUGGGCUGUCUGACA pre-miRNA-21 (unknown origin) biogenesis preincubated for 30 mins followed by MCF7 cell lysate addition and measured after 1 hr by fluorescence based assay; summary of the method: as §1
microRNA 21 [9] = assay: Inhibition of 5'-FAM/3'-DAB-labeled UGUCGGGUAGCUUAUCAGACUGAUGUUGACUGUUGAAUCUCAUGGCAACACCAGUCGAUGGGCUGUCUGACA pre-miRNA-21 (unknown origin) biogenesis preincubated for 30 mins followed by Escherichia coli RNase III addition and measured after 1 hr by fluorescence based assay; type: nucleic-acid assay; summary of the method: as §1

| SMILES | Kd (microRNA 21 [1]) [nM] | IC50 (microRNA 21 [2]) [nM] | Kd (microRNA 21 [3]) [nM] | Kd (microRNA 21 [4]) [nM] | Ratio (microRNA 21 [5]) | Ratio (microRNA 21 [6]) | deltaG (microRNA 21 [7]) [kcal/mol] | IC50 (microRNA 21 [8]) [nM] | IC50 (microRNA 21 [9]) [nM] |
| --- | --- | --- | --- | --- | --- | --- | --- | --- | --- |
| NC[C@@H]1O[C@H](O[C@H]2[C@@H](O)[C@H](O[C@@H]3[C@@H](O)[C@H](N)C[C@H](N)[C@H]3O[C@H]3O[C@H](CN)[C@@H](O)[C@H](O)[C@H]3N)O[C@@H]2CO)[C@H](N)[C@@H](O)[C@@H]1O [FRAMYCETIN] | 1420 |  | 1390 | 1950 | 1 | 1.4 |  |  |  |
| Cc1ccc(C(=O)Nc2nc(-c3cccc(NC(=O)CCC(=O)N[C@@H](Cc4cn(C[C@H]5O[C@@H](O[C@@H]6[C@@H](O)[C@H](N)C[C@H](N)[C@H]6O[C@H]6O[C@H](CN)[C@@H](O)[C@H](O)[C@H]6N)[C@H](O)[C@@H]5O[C@H]5O[C@@H](CN)[C@@H](O)[C@H](O)[C@H]5N)nn4)C(=O)N[C@@H](CCCCN)C(N)=O)c3)cs2)cc1 | 405 |  | 348 | 877 | 1.2 | 2.5 |  |  |  |
| C[C@H](NC(=O)[C@H](Cc1cn(C[C@H]2O[C@@H](O[C@@H]3[C@@H](O)[C@H](N)C[C@H](N)[C@H]3O[C@H]3O[C@H](CN)[C@@H](O)[C@H](O)[C@H]3N)[C@H](O)[C@@H]2O[C@H]2O[C@@H](CN)[C@@H](O)[C@H](O)[C@H]2N)nn1)NC(=O)CCC(=O)NCCn1ccc(=O)[nH]c1=O)C(N)=O | 807 |  | 641 | 1460 | 1.3 | 2.3 |  |  |  |
| Cc1ccc(C(=O)Nc2nc(-c3cccc(NC(=O)CCC(=O)N[C@@H](Cc4cn(C[C@H]5O[C@@H](O[C@@H]6[C@@H](O)[C@H](N)C[C@H](N)[C@H]6O[C@H]6O[C@H](CN)[C@@H](O)[C@H](O)[C@H]6N)[C@H](O)[C@@H]5O[C@H]5O[C@@H](CN)[C@@H](O)[C@H](O)[C@H]5N)nn4)C(=O)N[C@@H](Cc4c[nH]cn4)C(N)=O)c3)cs2)cc1 | 168 | < 5000 | 162 | 274 | 1 | 1.7 |  |  |  |
| Cc1ccc(C(=O)Nc2nc(-c3cccc(NC(=O)CCC(=O)N[C@@H](Cc4cn(C[C@H]5O[C@@H](O[C@@H]6[C@@H](O)[C@H](N)C[C@H](N)[C@H]6O[C@H]6O[C@H](CN)[C@@H](O)[C@H](O)[C@H]6N)[C@H](O)[C@@H]5O[C@H]5O[C@@H](CN)[C@@H](O)[C@H](O)[C@H]5N)nn4)C(=O)N[C@@H](C)C(N)=O)c3)cs2)cc1 | 170 | < 5000 | 128 | 261 | 1.3 | 2 |  |  |  |

The next molecules have a lower Kd (microRNA 21 [1]) than those just listed; values first:

| Kd (microRNA 21 [1]) [nM] | IC50 (microRNA 21 [2]) [nM] | Kd (microRNA 21 [3]) [nM] | Kd (microRNA 21 [4]) [nM] | Ratio (microRNA 21 [5]) | Ratio (microRNA 21 [6]) | deltaG (microRNA 21 [7]) [kcal/mol] | IC50 (microRNA 21 [8]) [nM] | IC50 (microRNA 21 [9]) [nM] | SMILES |
| --- | --- | --- | --- | --- | --- | --- | --- | --- | --- |
| 50.4 | < 5000 | 50.3 | 80.9 | 1 | 1.6 | -9.92 |  |  | CC(=O)Nc1nc(-c2cccc(NC(=O)CCC(=O)N[C@@H](Cc3cn(C[C@H]4O[C@@H](O[C@@H]5[C@@H](O)[C@H](N)C[C@H](N)[C@H]5O[C@H]5O[C@H](CN)[C@@H](O)[C@H](O)[C@H]5N)[C@H](O)[C@@H]4O[C@H]4O[C@@H](CN)[C@@H](O)[C@H](O)[C@H]4N)nn3)C(=O)N[C@@H](Cc3c[nH]cn3)C(N)=O)c2)cs1 |
| 51 | < 5000 | 50.7 | 95.7 | 1 | 1.9 | -9.92 |  |  | CC(=O)Nc1nc(-c2cccc(NC(=O)CCC(=O)N[C@@H](Cc3cn(C[C@H]4O[C@@H](O[C@@H]5[C@@H](O)[C@H](N)C[C@H](N)[C@H]5O[C@H]5O[C@H](CN)[C@@H](O)[C@H](O)[C@H]5N)[C@H](O)[C@@H]4O[C@H]4O[C@@H](CN)[C@@H](O)[C@H](O)[C@H]4N)nn3)C(=O)N[C@@H](CCCCN)C(N)=O)c2)cs1 |
| 134 | < 5000 | 128 | 171 | 1 | 1.3 |  | 3100 | 1260 | NC[C@@H]1O[C@H](O[C@H]2[C@@H](O)[C@H](O[C@@H]3[C@@H](O)[C@H](N)C[C@H](N)[C@H]3O[C@H]3O[C@H](CN)[C@@H](O)[C@H](O)[C@H]3N)O[C@@H]2Cn2cc(CCC(=O)Nc3cccc(-c4csc(NC(=O)[C@@H](N)Cc5c[nH]cn5)n4)c3)nn2)[C@H](N)[C@@H](O)[C@@H]1O |
| 151 |  | 133 | 187 | 1.1 | 1.4 |  |  |  | CC(=O)Nc1nc(-c2cccc(NC(=O)CCC(=O)N[C@@H](Cc3cn(C[C@H]4O[C@@H](O[C@@H]5[C@@H](O)[C@H](N)C[C@H](N)[C@H]5O[C@H]5O[C@H](CN)[C@@H](O)[C@H](O)[C@H]5N)[C@H](O)[C@@H]4O[C@H]4O[C@@H](CN)[C@@H](O)[C@H](O)[C@H]4N)nn3)C(=O)N[C@@H](C)C(N)=O)c2)cs1 |
